Measurements taken from ChEMBL document CHEMBL5244249, “Discovery of tofacitinib derivatives as orally active antitumor agents based on the scaffold hybridization strategy” (Eur J Med Chem, 2020).
Activity calls are given as the source filed them. The calls are words filed in the database; no cut-off is given here.

Assays:
[1] = Activation of MAPK pathway in human MGC-803 cells assessed as increase in phosphorylated p38 expression at 5 to 10 uM incubated for 24 hrs by Western blot analysis; assay type: cell-based; conditions: filed as activator, dose 5-10 µM
MGC-803 [2] = assay: Induction of mitochondrial dysfunction in human MGC-803 cells assessed as downregulation of procaspase-7 expression at 5 to 10 uM incubated for 24 hrs by Western blot analysis; assay type: functional, cell-based; conditions: dose 5-10 µM
Procedure, shortened: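 Western blot of caspase 9, 3, 7, PARP and γH2A.X in MGC-803 lysates after 24 h exposure to 5, 7.5 or 10 μM; band quantitation; mean ± SD from three independent experiments.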

MGC-803 [3] = assay: Induction of apoptosis in human MGC-803 cells assessed as nuclear condensation at 5 to 10 uM incubated for 24 hrs by Hoechst 33342 staining based fluorescence microscopic analysis; assay type: functional, cell-based; conditions: dose 5-10 µM
Procedure, shortened: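 MGC-803 cells treated at 0, 5, 7.5 and 10 μM; cell morphology and nuclear morphology (fragmentation, condensation) examined by staining and imaging; three independent experiments, mean ± SD.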

MGC-803 [4] = assay: Induction of apoptosis in human MGC-803 cells assessed as necrotic cells at 5 uM incubated for 24 hrs by Annexin V-FITC/PI staining based flow cytometric analysis (reference value: 2.0 %); assay type: functional
MGC-803 [5] = assay: Inhibition of colony formation in human MGC-803 cells at 2 uM incubated for 9 days by crystal violet staining based analysis relative to control; assay type: functional; conditions: MGC-803, 216 h, time 9 day
Procedure, shortened: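 Clonogenic assay: MGC-803 cells grown 9 days with 0, 1, 2 or 3 μM; colonies counted and inhibition rate calculated against untreated control; mean ± SD of three independent experiments.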

SMILES: Cc1cc(N2CC[C@@H](C)[C@@H](N(C)c3ncnc4[nH]ccc34)C2)n2nc(SCc3ccc(C(F)(F)F)cc3)nc2n1
- Activity [1]: Active
- Activity (MGC-803 [2]): Active
- Activity (MGC-803 [3]): Active
- Activity (MGC-803 [4]): 4%
- inhibition at 2 µM (MGC-803 [5]): 54%
